Measured values taken from ChEMBL document CHEMBL3098105, “7,7'-Diazaindirubin--a small molecule inhibitor of casein kinase 2 in vitro and in cells” (Bioorg Med Chem, 2014).
Calls of active or inactive are those of the source. The calls are words filed in the database; no cut-off is given here.

Key:
MCF7 [1] = test: Cell cycle arrest in human MCF7 cells assessed as accumulation at G1 phase at 0.5 uM after 24 hrs using propidium iodide staining by FACS analysis (reference value: 57.74%); assay type: functional
[2] = target: T1, Casein kinase II (Homo sapiens) (UniProt P67870+P68400+P19784); test: Inhibition of human CK2 assessed as residual activity at 1 uM relative to control; assay type: protein-complex assay
[3] = target: Mitogen-activated protein kinase 1 (Homo sapiens) (UniProt P28482); test: Inhibition of human MAPK1 assessed as residual activity at 1 uM relative to control
[4] = target: Serine/threonine-protein kinase 17A (Homo sapiens) (UniProt Q9UEE5); test: Inhibition of human DRAK1 assessed as residual activity at 1 uM relative to control
Chain of Serine/threonine-protein kinase 17A (Homo sapiens) (Q9UEE5 whole entry): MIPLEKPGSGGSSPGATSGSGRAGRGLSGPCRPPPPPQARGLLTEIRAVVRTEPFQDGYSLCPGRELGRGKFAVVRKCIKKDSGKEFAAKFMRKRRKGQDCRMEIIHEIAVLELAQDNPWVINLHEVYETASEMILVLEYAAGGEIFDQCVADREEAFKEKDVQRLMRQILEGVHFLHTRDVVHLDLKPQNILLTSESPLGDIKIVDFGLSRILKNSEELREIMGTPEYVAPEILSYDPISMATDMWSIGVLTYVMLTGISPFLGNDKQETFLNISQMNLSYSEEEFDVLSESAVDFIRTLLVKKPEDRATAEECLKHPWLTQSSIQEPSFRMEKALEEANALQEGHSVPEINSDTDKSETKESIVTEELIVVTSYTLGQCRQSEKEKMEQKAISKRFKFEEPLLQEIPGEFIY

[5] = target: Cyclin-dependent kinase 5/CDK5 activator 1 (Homo sapiens) (UniProt Q00535+Q15078); test: Inhibition of human CDK5/p35 assessed as residual activity at 1 uM relative to control; assay type: protein-complex assay
[6] = target: Serine/threonine-protein kinase pim-1 (Homo sapiens) (UniProt P11309); test: Inhibition of human Pim-1 assessed as residual activity at 1 uM relative to control
[7] = target: Fibroblast growth factor receptor 1 (Homo sapiens) (UniProt P11362); test: Inhibition of human FGFR1 assessed as residual activity at 1 uM relative to control
[8] = target: Macrophage-stimulating protein receptor (Homo sapiens) (UniProt Q04912); test: Inhibition of human Ron assessed as residual activity at 1 uM relative to control
[9] = target: Homeodomain-interacting protein kinase 3 (Homo sapiens) (UniProt Q9H422); test: Inhibition of human HIPK3 assessed as residual activity at 1 uM relative to control
[10] = target: Serine/threonine-protein kinase PLK3 (Homo sapiens) (UniProt Q9H4B4); test: Inhibition of human Plk3 assessed as residual activity at 1 uM relative to control
MCF7 [11] = test: Cell cycle arrest in human MCF7 cells assessed as accumulation at sub-G1 phase at 1 uM after 24 hrs using propidium iodide staining by FACS analysis (reference value: 0.17%); assay type: functional
[12] = target: Insulin-like growth factor 1 receptor (Homo sapiens) (UniProt P08069); test: Inhibition of human IGF-1R assessed as residual activity at 1 uM relative to control
Chain of Insulin-like growth factor 1 receptor (Homo sapiens) (P08069 31-736 limits assumed): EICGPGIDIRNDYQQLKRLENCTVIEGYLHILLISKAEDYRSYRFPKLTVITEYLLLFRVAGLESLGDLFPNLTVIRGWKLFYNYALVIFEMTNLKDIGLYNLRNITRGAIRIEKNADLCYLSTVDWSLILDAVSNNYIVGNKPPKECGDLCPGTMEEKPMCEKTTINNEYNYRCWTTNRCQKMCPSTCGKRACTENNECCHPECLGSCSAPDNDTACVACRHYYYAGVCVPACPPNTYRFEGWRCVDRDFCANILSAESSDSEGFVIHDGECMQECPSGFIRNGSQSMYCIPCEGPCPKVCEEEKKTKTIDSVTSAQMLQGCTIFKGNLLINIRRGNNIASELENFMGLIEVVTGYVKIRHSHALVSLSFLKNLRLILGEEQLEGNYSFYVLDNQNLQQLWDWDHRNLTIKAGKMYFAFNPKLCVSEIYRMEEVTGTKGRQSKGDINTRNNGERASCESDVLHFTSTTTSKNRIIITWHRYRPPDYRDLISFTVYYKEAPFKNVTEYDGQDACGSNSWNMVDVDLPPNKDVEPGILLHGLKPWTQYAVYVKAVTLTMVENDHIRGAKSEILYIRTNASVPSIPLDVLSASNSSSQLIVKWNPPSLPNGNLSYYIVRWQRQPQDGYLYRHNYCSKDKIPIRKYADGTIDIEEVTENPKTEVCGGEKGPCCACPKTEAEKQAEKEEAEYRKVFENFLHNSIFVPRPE
Chain of Insulin-like growth factor 1 receptor (Homo sapiens) (P08069 741-1367 limits assumed): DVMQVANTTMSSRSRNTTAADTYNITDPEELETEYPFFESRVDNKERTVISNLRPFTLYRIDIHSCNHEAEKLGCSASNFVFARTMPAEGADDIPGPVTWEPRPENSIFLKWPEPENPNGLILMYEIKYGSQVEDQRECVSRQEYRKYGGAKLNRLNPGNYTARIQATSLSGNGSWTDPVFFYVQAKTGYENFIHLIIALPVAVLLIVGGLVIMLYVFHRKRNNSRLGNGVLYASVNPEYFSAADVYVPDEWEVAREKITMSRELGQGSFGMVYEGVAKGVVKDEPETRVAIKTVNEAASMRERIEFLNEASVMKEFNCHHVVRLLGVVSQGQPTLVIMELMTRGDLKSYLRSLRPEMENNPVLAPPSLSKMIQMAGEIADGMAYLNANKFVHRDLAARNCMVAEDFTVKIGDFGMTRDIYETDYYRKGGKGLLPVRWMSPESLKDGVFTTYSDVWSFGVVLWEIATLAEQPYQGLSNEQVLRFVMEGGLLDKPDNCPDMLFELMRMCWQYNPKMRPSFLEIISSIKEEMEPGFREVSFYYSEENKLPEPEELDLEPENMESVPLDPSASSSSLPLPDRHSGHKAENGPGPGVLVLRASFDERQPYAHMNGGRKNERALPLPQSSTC

[13] = target: Fibroblast growth factor receptor 2 (Homo sapiens) (UniProt P21802); test: Inhibition of human FGFR2 assessed as residual activity at 1 uM relative to control
Chain of Fibroblast growth factor receptor 2 (Homo sapiens) (P21802 22-821 limits assumed): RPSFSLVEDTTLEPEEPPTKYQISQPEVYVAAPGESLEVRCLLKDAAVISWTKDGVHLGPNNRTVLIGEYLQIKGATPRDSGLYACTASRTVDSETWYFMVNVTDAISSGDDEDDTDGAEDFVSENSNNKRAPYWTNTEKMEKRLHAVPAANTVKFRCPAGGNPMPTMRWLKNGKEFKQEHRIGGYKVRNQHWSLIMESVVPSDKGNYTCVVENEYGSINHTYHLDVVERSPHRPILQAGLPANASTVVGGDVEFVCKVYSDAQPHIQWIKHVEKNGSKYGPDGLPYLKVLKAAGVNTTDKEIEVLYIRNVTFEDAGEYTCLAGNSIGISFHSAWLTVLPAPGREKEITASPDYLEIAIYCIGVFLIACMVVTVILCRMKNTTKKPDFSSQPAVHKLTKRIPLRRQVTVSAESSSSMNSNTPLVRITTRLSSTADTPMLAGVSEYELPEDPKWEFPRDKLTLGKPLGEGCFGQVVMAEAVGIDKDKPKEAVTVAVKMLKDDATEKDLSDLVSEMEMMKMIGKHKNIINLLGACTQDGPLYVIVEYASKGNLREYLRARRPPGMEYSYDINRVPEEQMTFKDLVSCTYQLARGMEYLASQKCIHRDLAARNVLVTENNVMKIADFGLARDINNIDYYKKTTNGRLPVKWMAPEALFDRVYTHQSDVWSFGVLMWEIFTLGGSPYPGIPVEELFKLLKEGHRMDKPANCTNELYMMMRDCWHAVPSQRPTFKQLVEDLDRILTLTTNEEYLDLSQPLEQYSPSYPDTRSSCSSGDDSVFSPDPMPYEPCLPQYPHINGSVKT

[14] = target: Tyrosine-protein kinase ZAP-70 (Homo sapiens) (UniProt P43403); test: Inhibition of human ZAP-70 assessed as residual activity at 1 uM relative to control
[15] = target: Serine/threonine-protein kinase 24 (Homo sapiens) (UniProt Q9Y6E0); test: Inhibition of human MST3 assessed as residual activity at 1 uM relative to control
[16] = tested on: Ribosomal protein S6 kinase alpha-6 (Homo sapiens); test: Inhibition of human Rsk4 assessed as residual activity at 1 uM relative to control
M14 = test: Antiproliferative activity against human M14 cells after 3 days by sulforhodamine B assay; assay type: functional; details: M14, 72 h
Outline: (§1)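 Tested in the NCI 60 cell line panel. GI50 is the concentration giving 50% inhibition of cell growth, and values are the mean of two series of tests.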

[17] = target: Receptor-type tyrosine-protein kinase FLT3 (Homo sapiens) (UniProt P36888); test: Inhibition of human Flt3 assessed as residual activity at 1 uM relative to control
[18] = target: T1, Casein kinase II (Homo sapiens); test: Inhibition of CK2 in human MCF7 cells assessed as reduction of Akt phosphorylation at S473 at 1 uM after 30 mins by Western blot analysis; assay type: cell-based
Outline: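 MCF7 cells were grown at 37 °C and 5% CO2 in DMEM with 10% heat-inactivated FBS and penicillin/streptomycin. Cells were exposed to 1 µM for the indicated times, with DMSO as the untreated control. Extracts were made in urea lysis buffer, and 20–40 µg protein was run on 10% SDS–PAGE. Blots were probed with primary antibodies (1:1000, overnight, 4 °C) and read by ECL, with β-actin as loading control.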

[19] = target: RAF proto-oncogene serine/threonine-protein kinase (Homo sapiens) (UniProt P04049); test: Inhibition of RAF1 (unknown origin) assessed as residual activity at 1 uM relative to control
HCT-116 = test: Antiproliferative activity against human HCT116 cells after 3 days by sulforhodamine B assay; assay type: functional; details: HCT-116, 72 h; outline: as §1
IGROV-1 = test: Antiproliferative activity against human IGROV1 cells after 3 days by sulforhodamine B assay; assay type: functional; details: IGROV-1, 72 h; outline: as §1
[20] = target: Tyrosine-protein kinase Blk (Mus musculus) (UniProt P16277); test: Inhibition of mouse Blk assessed as residual activity at 1 uM relative to control
[21] = Antiproliferative activity against human HCC2998 cells after 3 days by sulforhodamine B assay; assay type: functional; details: HCC 2998, 72 h; outline: as §1
[22] = target: Tyrosine-protein kinase Lck (Homo sapiens) (UniProt P06239); test: Inhibition of human Lck assessed as residual activity at 1 uM relative to control
[23] = target: G protein-coupled receptor kinase 6 (Homo sapiens) (UniProt P43250); test: Inhibition of human GRK6 assessed as residual activity at 1 uM relative to control
Chain of G protein-coupled receptor kinase 6 (Homo sapiens) (P43250 whole entry, looked up): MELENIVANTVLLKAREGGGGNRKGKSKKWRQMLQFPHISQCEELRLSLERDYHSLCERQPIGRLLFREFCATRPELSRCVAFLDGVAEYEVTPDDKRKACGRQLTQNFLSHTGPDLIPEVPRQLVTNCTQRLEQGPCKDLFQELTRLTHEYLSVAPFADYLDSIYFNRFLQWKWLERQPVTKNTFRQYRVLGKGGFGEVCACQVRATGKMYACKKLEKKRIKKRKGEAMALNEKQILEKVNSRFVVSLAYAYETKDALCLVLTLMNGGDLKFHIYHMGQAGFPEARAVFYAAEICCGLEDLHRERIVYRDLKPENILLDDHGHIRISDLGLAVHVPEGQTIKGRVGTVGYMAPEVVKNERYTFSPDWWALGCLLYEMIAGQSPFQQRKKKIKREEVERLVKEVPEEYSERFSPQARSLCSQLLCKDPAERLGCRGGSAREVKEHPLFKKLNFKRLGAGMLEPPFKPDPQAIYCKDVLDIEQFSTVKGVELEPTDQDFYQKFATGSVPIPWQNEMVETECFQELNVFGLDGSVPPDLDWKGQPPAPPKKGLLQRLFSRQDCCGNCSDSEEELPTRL

[24] = target: Homeodomain-interacting protein kinase 2 (Homo sapiens) (UniProt Q9H2X6); test: Inhibition of human HIPK2 assessed as residual activity at 1 uM relative to control
Chain of Homeodomain-interacting protein kinase 2 (Homo sapiens) (Q9H2X6 whole entry, looked up): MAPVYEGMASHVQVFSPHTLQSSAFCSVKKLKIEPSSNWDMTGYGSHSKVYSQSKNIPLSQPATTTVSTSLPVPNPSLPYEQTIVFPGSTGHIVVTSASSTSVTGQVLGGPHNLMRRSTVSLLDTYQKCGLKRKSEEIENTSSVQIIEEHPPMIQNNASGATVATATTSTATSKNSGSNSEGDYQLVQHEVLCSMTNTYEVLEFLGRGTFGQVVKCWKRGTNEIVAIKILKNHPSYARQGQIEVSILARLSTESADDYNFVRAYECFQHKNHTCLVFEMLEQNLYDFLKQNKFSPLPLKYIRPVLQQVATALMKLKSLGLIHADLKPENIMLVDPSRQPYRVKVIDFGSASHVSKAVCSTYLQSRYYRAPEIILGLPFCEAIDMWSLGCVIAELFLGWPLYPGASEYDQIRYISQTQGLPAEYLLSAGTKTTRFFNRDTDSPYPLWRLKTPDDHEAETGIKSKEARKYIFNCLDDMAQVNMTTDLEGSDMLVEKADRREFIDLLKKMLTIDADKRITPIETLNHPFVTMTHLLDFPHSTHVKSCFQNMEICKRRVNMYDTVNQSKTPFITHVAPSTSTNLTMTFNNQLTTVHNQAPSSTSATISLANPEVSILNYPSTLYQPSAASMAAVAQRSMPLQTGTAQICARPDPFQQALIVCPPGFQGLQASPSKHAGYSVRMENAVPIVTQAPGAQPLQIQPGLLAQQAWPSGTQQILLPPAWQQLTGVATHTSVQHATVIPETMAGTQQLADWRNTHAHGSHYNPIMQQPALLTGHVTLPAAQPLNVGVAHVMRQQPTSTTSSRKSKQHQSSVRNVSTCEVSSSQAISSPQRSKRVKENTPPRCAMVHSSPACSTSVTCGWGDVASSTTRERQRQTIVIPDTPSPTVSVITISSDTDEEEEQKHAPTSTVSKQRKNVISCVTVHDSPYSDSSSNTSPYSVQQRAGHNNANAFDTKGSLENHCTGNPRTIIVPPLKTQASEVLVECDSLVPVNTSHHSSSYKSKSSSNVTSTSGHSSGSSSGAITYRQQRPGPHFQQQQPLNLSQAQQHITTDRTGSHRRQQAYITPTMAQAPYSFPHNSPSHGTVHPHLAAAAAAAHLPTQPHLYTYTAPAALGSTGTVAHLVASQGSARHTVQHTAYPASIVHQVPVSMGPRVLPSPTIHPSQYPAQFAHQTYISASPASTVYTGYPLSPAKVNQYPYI

[25] = target: Aurora kinase B (Homo sapiens) (UniProt Q96GD4); test: Inhibition of Aurora-B (unknown origin) assessed as residual activity at 10 uM relative to control
[26] = target: Serine/threonine-protein kinase TBK1 (Homo sapiens) (UniProt Q9UHD2); test: Inhibition of human TBK1 assessed as residual activity at 1 uM relative to control
[27] = target: Focal adhesion kinase 1 (Homo sapiens) (UniProt Q05397); test: Inhibition of FAK fl (unknown origin) assessed as residual activity at 1 uM relative to control
[28] = target: CDK3/Cyclin E (Homo sapiens) (UniProt P24864+Q00526); test: Inhibition of human CDK3/cyclinE assessed as residual activity at 1 uM relative to control; assay type: protein-complex assay
Chain of CDK3/Cyclin E (Homo sapiens) (P24864 whole entry, looked up): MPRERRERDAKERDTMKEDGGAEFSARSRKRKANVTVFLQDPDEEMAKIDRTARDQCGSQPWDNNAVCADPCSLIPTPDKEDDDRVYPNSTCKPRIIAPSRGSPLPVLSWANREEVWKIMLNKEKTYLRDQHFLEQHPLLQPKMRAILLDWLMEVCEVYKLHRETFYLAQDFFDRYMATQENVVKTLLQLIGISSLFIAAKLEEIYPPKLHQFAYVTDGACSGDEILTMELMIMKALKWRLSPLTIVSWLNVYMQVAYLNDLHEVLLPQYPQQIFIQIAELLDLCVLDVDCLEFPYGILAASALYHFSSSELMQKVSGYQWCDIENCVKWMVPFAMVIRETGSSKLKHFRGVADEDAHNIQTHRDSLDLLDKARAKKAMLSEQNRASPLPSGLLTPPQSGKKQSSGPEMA
Chain of CDK3/Cyclin E (Homo sapiens) (Q00526 whole entry, looked up): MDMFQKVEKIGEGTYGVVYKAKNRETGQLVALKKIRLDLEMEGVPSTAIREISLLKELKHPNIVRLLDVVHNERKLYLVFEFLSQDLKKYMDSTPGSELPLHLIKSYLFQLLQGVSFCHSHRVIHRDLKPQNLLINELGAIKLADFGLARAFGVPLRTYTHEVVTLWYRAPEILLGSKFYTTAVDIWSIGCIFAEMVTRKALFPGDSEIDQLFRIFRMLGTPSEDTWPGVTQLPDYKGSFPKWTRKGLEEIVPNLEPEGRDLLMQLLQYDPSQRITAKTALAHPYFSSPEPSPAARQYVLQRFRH

[29] = target: Serine/threonine-protein kinase 3 (Homo sapiens) (UniProt Q13188); test: Inhibition of human MST2 assessed as residual activity at 1 uM relative to control
[30] = target: Inhibitor of nuclear factor kappa-B kinase subunit beta (Homo sapiens) (UniProt O14920); test: Inhibition of human IKKbeta assessed as residual activity at 1 uM relative to control
[31] = target: Testis-specific serine/threonine-protein kinase 2 (Homo sapiens) (UniProt Q96PF2); test: Inhibition of human TSSK2 assessed as residual activity at 1 uM relative to control
[32] = target: Mitogen-activated protein kinase kinase kinase kinase 2 (Homo sapiens) (UniProt Q12851); test: Inhibition of human GCK assessed as residual activity at 1 uM relative to control
A498 = test: Antiproliferative activity against human A498 cells after 3 days by sulforhodamine B assay; assay type: functional; details: A498, 72 h; outline: as §1

Activity [2]: 49%
Activity [3]: 96%
Activity [4]: 99%
Activity [5]: 96%
Activity [6]: 108%
Activity [7]: 101%
Activity [8]: 101%
Activity [9]: 94%
Activity [10]: 104%
Activity [12]: 112%
Activity [13]: 125%
Activity [14]: 78%
Activity [15]: 113%
Activity [16]: 122%
Activity [17]: 69%
inhibition [18]: Active
Activity [19]: 97%
GI50 (HCT-116): 1010 nM
Activity [20]: 113%
Activity [22]: 55%
Activity [23]: 94%
Activity [24]: 115%
Activity [25]: 88%
Activity [26]: 120%
Activity [27]: 94%
Activity [28]: 74%
Activity [29]: 105%
Activity [30]: 110%
Activity [31]: 66%
Activity [32]: 102%
SMILES: O=C1Nc2ncccc2/C1=C1/Nc2ncccc2C1=O
Activity (MCF7 [1]): 59.53%
Activity (MCF7 [11]): 0.16%
GI50 (M14): 391 nM
GI50 (IGROV-1): 577 nM
GI50 [21]: 502 nM
GI50 (A498): 1660 nM
